# In ChEMBL document CHEMBL4251683, “Improved Dose-Response Relationship of (+)-Discodermolide-Taxol Hybrid Congeners” (2018):
# Calls of active or inactive are those of the source. No cut-off for these calls is given here.
# Key:
# BT-549 [1] = assay: Induction of cell death in human BT549 cells at EC80 concentration after 3 to 6 days by DAPI staining based flow cytometry; type: functional
# Procedure, shortened: (§1)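 Compounds given at approximately EC80 (taken from the cell's own dose-response data) for 3 to 6 days depending on line. Floating and trypsinized adherent cells were pooled, washed 3–5 times in warm PBS, and stained with DAPI (1/10,000) in PBS with 4% FBS on ice. Flow cytometry counted 10 000 cells per gate: dead = DAPI+, senescent = SSC+ DAPI−. Duplicate experiments, mean ± SEM.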
# MDA-MB-468 [2] = assay: Induction of senescence in human MDA-MB-468 cells at EC80 concentration after 3 to 6 days by DAPI staining based flow cytometry; type: functional; procedure, shortened: as §1
# Bos taurus = organism: Bos taurus; assay: Induction of bovine brain tubulin alpha polymerization assessed as alpha tubulin expression by measuring pellet/supernatant and pellet fraction level at 3 uM after 1 hr by immunoblot method (reference value: 10.4%)
# Procedure, shortened: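 Purified bovine brain tubulin incubated 30 min at 37 °C with 3 μM compound in MEM–glycerol buffer, 2 mM GTP, pH 6.9. Spun at 120000g, 37 °C, 1 h. Supernatant and SDS-solubilized pellet run on SDS-PAGE, α-tubulin quantified by Western blot, % polymerized calculated as P/(S + P).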
# MDA-MB-468 [3] = assay: Induction of cell death in human MDA-MB-468 cells at EC80 concentration after 3 to 6 days by DAPI staining based flow cytometry; type: functional; procedure, shortened: as §1
# BT-549 [4] = assay: Induction of senescence in human BT549 cells at EC80 concentration after 3 to 6 days by DAPI staining based flow cytometry; type: functional; procedure, shortened: as §1
# Hs-578T [5] = assay: Induction of senescence in human Hs578T cells at EC80 concentration after 3 to 6 days by DAPI staining based flow cytometry; type: functional; procedure, shortened: as §1
# HEY [6] = assay: Induction of senescence in human HEY cells assessed as increase in IL-8 mRNA expression level at EC80 concentration after 6 days by qRT-PCR analysis; type: functional, cell-based
# Procedure, shortened: (§2)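 Cells treated 6 days at EC80 doses (derived from dose-response data) and analysed for SASP transcripts by qRT-PCR. Expression was normalised to cyclophilin B and expressed relative to vehicle-treated asynchronous cells. Bars are mean ± SEM (n = 2).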
# Hs-578T [7] = assay: Induction of cell death in human Hs578T cells at EC80 concentration after 3 to 6 days by DAPI staining based flow cytometry; type: functional; procedure, shortened: as §1
# HEY [8] = assay: Induction of senescence in human HEY cells at EC80 concentration after 3 to 6 days by DAPI staining based flow cytometry; type: functional; procedure, shortened: as §1
# HEY [9] = assay: Induction of senescence in human HEY cells assessed as increase in CXCL1 mRNA expression level at EC80 concentration after 6 days by qRT-PCR analysis; type: functional, cell-based; procedure, shortened: as §2
# HEY [10] = assay: Induction of senescence in human HEY cells assessed as increase in PAI1 mRNA expression level at EC80 concentration after 6 days by qRT-PCR analysis; type: functional, cell-based; procedure, shortened: as §2
# HCC1143 = assay: Antiproliferative activity against human HCC1143 cells after 3 to 7 days by SRB assay; type: functional, cell-based
# Procedure, shortened: (§3)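 Sulforhodamine B total-protein read-out on adherent cells maintained in RPMI with 10% FBS. Seeding was 900–4000 cells per well depending on line, with 24 h allowed for attachment. Six replicate wells per concentration, exposure for three cell doublings (3 to 7 days); DMSO final below 0.01%. Logistic sigmoidal fit by nonlinear least squares gave EC50, EMax and AUC; experiments repeated at least three times.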
# MCF7 = assay: Antiproliferative activity against human MCF7 cells after 3 to 7 days by SRB assay; type: functional, cell-based; procedure, shortened: as §3
# Hs-578T [11] = assay: Antiproliferative activity against human Hs578T cells after 3 to 7 days by SRB assay; type: functional, cell-based; procedure, shortened: as §3
# MDA-MB-157 = assay: Antiproliferative activity against human MDA-MB-157 cells after 3 to 7 days by SRB assay; type: functional, cell-based; procedure, shortened: as §3
# MDA-MB-468 [12] = assay: Antiproliferative activity against human MDA-MB-468 cells after 3 to 7 days by SRB assay; type: functional, cell-based; procedure, shortened: as §3
# HEY [13] = assay: Antiproliferative activity against human HEY cells after 3 to 7 days by SRB assay; type: functional, cell-based; procedure, shortened: as §3
# BT-20 = assay: Antiproliferative activity against human BT20 cells after 3 to 7 days by SRB assay; type: functional, cell-based; procedure, shortened: as §3
# BT-549 [14] = assay: Antiproliferative activity against human BT549 cells after 3 to 7 days by SRB assay; type: functional, cell-based; procedure, shortened: as §3
# A549 = assay: Antiproliferative activity against human A549 cells after 3 to 7 days by SRB assay; type: functional, cell-based; procedure, shortened: as §3
# Hs-578T [15] = assay: Induction of senescence in human Hs578T cells assessed as increase in dead cells at 100 nM after 10 days by DAPI staining based flow cytometry; type: functional, cell-based
# Procedure, shortened: (§4)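 HS578T treated with 100 nM doxorubicin for 10 days, then stained with DAPI for live-cell flow cytometry. Forward scatter (volume) and side scatter (granularity) recorded. Dead cells were DAPI+; senescent cells were high FSC and SSC with low DAPI uptake; mitotic catastrophe was FSC increase only.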
# Hs-578T [16] = assay: Induction of mitotic catastrophe in human Hs578T cells assessed as increase in cell population with high forward scatter at 100 nM after 10 days by DAPI staining based flow cytometry; type: functional; procedure, shortened: as §4
# Hs-578T [17] = assay: Induction of senescence in human Hs578T cells assessed as increase in cell population with high side scatter at 100 nM after 10 days by DAPI staining based flow cytometry; type: functional; procedure, shortened: as §4
# Hs-578T [18] = assay: Induction of senescence in human Hs578T cells assessed as increase in CXCL1 mRNA expression level at 100 nM after 10 days by qRT-PCR analysis; type: functional, cell-based
# Procedure, shortened: (§5)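 HS578T exposed to 100 nM doxorubicin for 10 days, then sorted for SSC+ DAPI− cells. Sorted and unsorted populations assayed by qRT-PCR for SASP transcripts. Expression was normalised to cyclophilin B, and groups compared by unpaired t test.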
# Hs-578T [19] = assay: Induction of senescence in human Hs578T cells assessed as increase in cell population with high forward scatter at 100 nM after 10 days by DAPI staining based flow cytometry; type: functional; procedure, shortened: as §4
# Hs-578T [20] = assay: Induction of senescence in human Hs578T cells assessed as increase in IL-6 mRNA expression level at 100 nM after 10 days by qRT-PCR analysis; type: functional, cell-based; procedure, shortened: as §5
# Hs-578T [21] = assay: Induction of senescence in human Hs578T cells assessed as increase in IL-8 mRNA expression level at 100 nM after 10 days by qRT-PCR analysis; type: functional, cell-based; procedure, shortened: as §5
# MDA-MB-468 [22] = assay: Induction of senescence in human MDA-MB-468 cells assessed as increase in PAI1 mRNA expression level at EC80 concentration after 6 days by qRT-PCR analysis; type: functional, cell-based; procedure, shortened: as §2
# MDA-MB-468 [23] = assay: Induction of senescence in human MDA-MB-468 cells assessed as increase in IL-8 mRNA expression level at EC80 concentration after 6 days by qRT-PCR analysis; type: functional, cell-based; procedure, shortened: as §2
# MDA-MB-468 [24] = assay: Induction of senescence in human MDA-MB-468 cells assessed as increase in CXCL1 mRNA expression level at EC80 concentration after 6 days by qRT-PCR analysis; type: functional, cell-based; procedure, shortened: as §2
Activity (Bos taurus) [%],SMILES,Activity (Hs-578T [5]),Activity (Hs-578T [7]),Activity (HEY [8]),Activity (HCC1143),Activity (MCF7),Activity (Hs-578T [11]),Activity (MDA-MB-157),Activity (MDA-MB-468 [12]),Activity (HEY [13]),Activity (BT-20),Activity (BT-549 [14]),Activity (A549),also measured
52.2,C=C/C=C\[C@H](C)[C@H](OC(=O)NCCCCNC(=O)c1ccc(N=[N+]=[N-])cc1)[C@@H](C)[C@H](O)[C@@H](C)C/C(C)=C\[C@H](C)[C@@H](O)[C@@H](C)/C=C\[C@@H](O)C[C@@H]1OC(=O)[C@H](C)[C@@H](O)[C@H]1C,15 - 18%,inactive,10 - 15%,–,–,–,–,–,–,–,–,–,Activity (BT-549 [1]): Active; Activity (MDA-MB-468 [2]): <10%; Activity (MDA-MB-468 [3]): Active; Activity (BT-549 [4]): <10%; Activity (HEY [6]): Active; Activity (HEY [9]): Active; Activity (HEY [10]): Active
15.8,CC(=O)O[C@H]1C(=O)[C@@]2(C)[C@H]([C@H](OC(=O)c3ccccc3)[C@]3(O)C[C@H](OC(=O)[C@H](O)[C@@H](NC(=O)c4ccccc4)c4ccccc4)C(C)=C1C3(C)C)[C@]1(OC(C)=O)CO[C@@H]1C[C@@H]2O [PACLITAXEL],15 - 18%,–,10 - 15%,Active,Active,Active,Active,Active,Active,Active,Active,Active,–
–,COc1cccc2c1C(=O)c1c(O)c3c(c(O)c1C2=O)C[C@@](O)(C(=O)CO)C[C@@H]3O[C@H]1C[C@H](N)[C@H](O)[C@H](C)O1,–,–,–,–,–,–,–,–,–,–,–,–,Activity (Hs-578T [15]): Active; Activity (Hs-578T [16]): Active; Activity (Hs-578T [17]): Active; Activity (Hs-578T [18]): Active; Activity (Hs-578T [19]): Active; Activity (Hs-578T [20]): Active; Activity (Hs-578T [21]): Active

SMILES,Activity (Bos taurus) [%],Activity (Hs-578T [5]),Activity (Hs-578T [7]),Activity (HEY [8]),Activity (HCC1143),Activity (MCF7),Activity (Hs-578T [11]),Activity (MDA-MB-157),Activity (MDA-MB-468 [12]),Activity (HEY [13]),Activity (BT-20),Activity (BT-549 [14]),Activity (A549),also measured
C=C/C=C\[C@H](C)[C@H](OC(N)=O)[C@@H](C)[C@H](O)[C@@H](C)C/C(C)=C\[C@H](C)[C@@H](O)[C@@H](C)/C=C\[C@@H](O)C[C@@H]1OC(=O)[C@H](C)[C@@H](O)[C@H]1C [DISERMOLIDE],59.3,15 - 18%,inactive,10 - 15%,Active,Active,Active,Active,Active,Active,Active,Active,Active,Activity (MDA-MB-468 [22]): Active; Activity (MDA-MB-468 [23]): Active; Activity (MDA-MB-468 [24]): Active
